In ChEMBL document CHEMBL1134527, “Discovery of novel mesangial cell proliferation inhibitors using a three-dimensional database searching method” (2001) one finds inhibition data, which are given here for nine compounds.

Common to all, as to type: functional
Assay [1] can be described thus: Compound was tested for the in vitro MC proliferation Inhibitory activity at a dose of 0.1 uM against normal human mesangial cells. The method, boiled down: (§1)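 Normal human glomerular mesangial cells grown in MCDB131 with 5% FBS, amphotericin B and gentamycin. Plated at 2 × 10⁴ cells/well for 3 days, then serum-free 4 days. Exposed to compound in DMEM + 2% FBS for 18 h with 1 μCi/mL [³H]thymidine. TCA-insoluble counts read; four wells per concentration. Inhibition % = (control − sample)/(control − DMEM blank).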

Assay [2] relates to RPTEC. The assay is described as follows: Compound was evaluated for the renal proximal tubular epithelial cell (RPTEC) proliferation assay using RPTEC's at a dose of 10 uM. As to conditions: Homo sapiens. The method, boiled down:
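Human renal proximal tubular epithelial cells, run by the same [³H]thymidine method as the mesangial assay. Compound added in DMEM + 2% FBS for 18 h after serum-free pre-incubation. DNA synthesis taken as TCA-insoluble counts, four wells per concentration. Inhibition % = (control − sample)/(control − blank), where blank is DMEM alone.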

Assay [3] concerns RPTEC. The assay is described as follows: Compound was evaluated for the renal proximal tubular epithelial cell (RPTEC) proliferation assay using RPTEC''s at a dose of 0.1 uM. As to conditions: Homo sapiens. Summed up:
(§2)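 Human renal proximal tubular epithelial cells handled as in the mesangial assay: plated 2 × 10⁴ cells/well for 3 days, serum-starved 4 days. Then 18 h in DMEM + 2% FBS with compound and 1 μCi/mL [³H]thymidine. TCA-precipitable counts measured; four wells per concentration. % inhibition = (control − sample)/(control − blank).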

Assay [4] concerns RPTEC. The assay is described as follows: Compound was evaluated for the renal proximal tubular epithelial cell ( RPTEC) proliferation assay using RPTEC''s at a dose of 1 uM. As to conditions: Homo sapiens. The method, boiled down:
as §2

Assay [5] is described as follows: Compound was tested for the in vitro MC proliferation Inhibitory activity at a dose of 10 uM against normal human mesangial cells. The method, boiled down:
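Normal human glomerular mesangial cells kept in MCDB131 with amphotericin B, gentamycin and 5% FBS. Seeded 2 × 10⁴ cells/well, grown 3 days, serum-starved 4 days. Then given compound in DMEM + 2% FBS for 18 h with 1 μCi/mL [³H]thymidine. TCA-insoluble counts read by scintillation, four wells per concentration. Inhibition % = (control − sample)/(control − blank), where blank is DMEM alone.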

The nature of assay [6]: Compound was tested for the in vitro MC proliferation Inhibitory activity at a dose of 1 uM against normal human mesangial cells. Summed up:
as §1

SMILES strings stand for the structures.

What is called inhibition is the drop in the measured response relative to a control, in per cent. In the case of `Cc1c(Cc2c(Cl)cccc2Cl)c(=O)oc2cc(OCC(=O)OCC(=O)c3ccccc3)ccc12`, the figures for the inhibition at 0.1 µM (in assay [1]; with RPTEC [3]) were 49% and 35%, respectively. Also, the inhibition at 10 µM was found to be 31% in the assay on RPTEC [2] and 66% in assay [5]. Moreover, the inhibition at 1 µM with RPTEC [4] came to 24%; in assay [6], 60%.

In the case of `CCOP(=O)(Cc1ccc(C(=O)Nc2nc3c(OC)cc(OC)cc3s2)cc1)OCC`, the inhibition at 0.1 µM in assay [1] came out at 59%; with RPTEC [3], 33%. In addition, the inhibition at 10 µM in the assay on RPTEC [2] stood at 103%; in assay [5], 108%. The results for the inhibition at 1 µM (with RPTEC [4]; in assay [6]) were 39% and 59%, respectively.

For the compound `CCOC(=O)c1cc(NC(=O)NC(=O)c2c(Cl)cccc2Cl)ccc1Oc1cncc(Cl)c1`, the inhibition at 0.1 µM in assay [1] is 90%; in the assay on RPTEC [3] it was -1%. In addition, the figures for the inhibition at 10 µM (in the assay with RPTEC [2]; in assay [5]) were 96% and 112%, respectively. The inhibition at 1 µM was 32% in the assay with RPTEC [4] and 105% in assay [6].

With `CO/C(O)=C(/C=N/c1ccc(Oc2ccccc2OC(C)C)nc1)NC(=O)c1ccccc1`, the results for the inhibition at 0.1 µM (in assay [1]; in the assay with RPTEC [3]) were 68% and 2%, respectively. Moreover, the inhibition at 10 µM in the assay on RPTEC [2] amounted to 8%; in assay [5], 82%. Also, the inhibition at 1 µM with RPTEC [4] came out at 12%; in assay [6] it was 73%.

`Cc1c(Cc2c(Cl)cccc2Cl)c(=O)oc2cc(OCC(=O)OCC(=O)c3ccc(Cl)cc3)ccc12`: the values for the inhibition at 0.1 µM (in assay [1]; in the assay on RPTEC [3]) were 72% and 16%, respectively. Further, the inhibition at 10 µM with RPTEC [2] amounted to 21%; in assay [5], 80%. Besides, the inhibition at 1 µM in the assay on RPTEC [4] came to 6%; in assay [6], 74%.

As for `CCOP(=O)(Cc1ccc(C(=O)Nc2cc(-c3ccc(Cl)cc3)no2)cc1)OCC`, the inhibition at 0.1 µM in assay [1] came out at 69%; with RPTEC [3], 30%. Moreover, the inhibition at 10 µM in the assay on RPTEC [2] was 99%; in assay [5], 94%. The inhibition at 1 µM in the assay on RPTEC [4] worked out at 88%; in assay [6] it was 91%.

Regarding `CCOP(=O)(Cc1ccc(C(=O)Nc2ccccn2)cc1)OCC`, the inhibition at 0.1 µM in assay [1] was found to be 62%; in the assay with RPTEC [3], 23%. Besides, the inhibition at 10 µM is 60% in the assay with RPTEC [2] and 68% in assay [5]. The inhibition at 1 µM was 32% with RPTEC [4] and 65% in assay [6].

For the compound `CCOP(=O)(Cc1ccc(C(=O)Nc2nc(-c3ccccc3)ns2)cc1)OCC`, the inhibition at 0.1 µM in assay [1] is 62%; in the assay with RPTEC [3], 33%. Besides, the inhibition at 10 µM was 96% in the assay on RPTEC [2] and 108% in assay [5]. In addition, the inhibition at 1 µM with RPTEC [4] came to 61%; in assay [6] it was 85%.

Turning to `CCOP(=O)(Cc1ccc(C(=O)Nc2ccc(Br)cc2C#N)cc1)OCC` [IBROLIPIM], the values for the inhibition at 10 µM (with RPTEC [2]; in assay [5]) were 77% and 56%, respectively.
